Laboratory results: ChEMBL document CHEMBL4219109, “Design, synthesis and biological evaluation of novel hydroxamic acid based histone deacetylase 6 selective inhibitors bearing phenylpyrazol scaffold as surface recognition motif” (Bioorg Med Chem, 2018)

How the values were obtained:
[1] = system: HepG2; assay: Antiproliferative activity against human HepG2 cells after 96 hrs by MTT assay; type: functional; conditions: Homo sapiens, HepG2, 96 h
Method in brief: (§1)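 Cells from Shanghai Cell Bank; A549 grown in high-glucose DMEM and HepG2 in MEM, both with 10% FBS plus penicillin/streptomycin, at 37°C in 5% CO₂. Seeded at 1.5-3.5×10⁴ cells/well for 24 h, then given graded compound concentrations for 96 h. MTT solution (2 mg/mL) added for 4 h, formazan dissolved in DMSO, A570 read. Growth expressed as treated/untreated cell number ratio.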

[2] = system: HepG2; assay: Potency index, ratio of vorinostat GI50 to compound GI50 for human HepG2 cells; type: functional
[3] = system: A549; assay: Antiproliferative activity against human A549 cells after 96 hrs by MTT assay; type: functional; conditions: Homo sapiens, A549, 96 h; method in brief: as §1
[4] = target: Histone deacetylase; assay: Inhibition of HDAC in human HeLa nuclear extract using Boc-Lys-(Ac)-AMC as substrate preincubated for 15 mins followed by substrate addition measured after 60 mins by fluorescence assay; type: protein assay
[5] = target: T1, Histone deacetylase 8 (Homo sapiens, UniProt Q9BY41); assay: Inhibition of full length recombinant human C-terminal His-tagged HDAC8 expressed in baculovirus infected sf9 cells using Boc-Lys-(TFA)-AMC as substrate preincubated for 15 mins followed by substrate addition measured after 60 mins by fluorescence assay
T1 sequence (Q9BY41 whole entry): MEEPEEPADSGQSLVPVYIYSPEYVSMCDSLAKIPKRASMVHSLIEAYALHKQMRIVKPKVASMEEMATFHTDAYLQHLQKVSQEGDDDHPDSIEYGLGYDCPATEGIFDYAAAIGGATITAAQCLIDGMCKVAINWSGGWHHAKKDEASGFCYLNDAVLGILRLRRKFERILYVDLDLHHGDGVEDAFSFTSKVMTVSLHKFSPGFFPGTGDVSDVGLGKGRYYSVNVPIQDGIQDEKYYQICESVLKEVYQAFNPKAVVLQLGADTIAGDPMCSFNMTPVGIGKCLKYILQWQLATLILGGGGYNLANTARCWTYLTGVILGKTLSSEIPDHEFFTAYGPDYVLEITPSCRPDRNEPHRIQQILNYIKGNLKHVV

[6] = target: Histone deacetylase 2 (Homo sapiens, UniProt Q92769); assay: (§2) Inhibition of full length recombinant human C-terminal His-tagged HDAC2 expressed in baculovirus infected sf9 cells using Boc-Lys-(Ac)-AMC as substrate preincubated for 15 mins followed by substrate addition measured after 60 mins by fluorescence assay
Chain of Histone deacetylase 2 (Q92769 whole entry, the tested form may be a part): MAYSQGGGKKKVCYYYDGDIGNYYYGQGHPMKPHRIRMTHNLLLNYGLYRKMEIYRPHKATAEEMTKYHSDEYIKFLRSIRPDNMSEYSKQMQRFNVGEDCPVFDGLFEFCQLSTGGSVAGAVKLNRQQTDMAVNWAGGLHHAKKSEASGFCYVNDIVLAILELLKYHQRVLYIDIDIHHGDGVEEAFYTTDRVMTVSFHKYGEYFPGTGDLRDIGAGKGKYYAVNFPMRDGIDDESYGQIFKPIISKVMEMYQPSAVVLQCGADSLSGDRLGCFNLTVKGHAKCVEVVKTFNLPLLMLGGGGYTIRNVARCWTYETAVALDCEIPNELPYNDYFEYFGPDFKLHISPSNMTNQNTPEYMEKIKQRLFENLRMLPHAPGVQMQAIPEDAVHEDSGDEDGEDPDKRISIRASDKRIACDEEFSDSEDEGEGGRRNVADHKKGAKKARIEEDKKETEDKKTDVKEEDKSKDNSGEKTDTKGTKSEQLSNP

[7] = target: Histone deacetylase 3/Nuclear receptor corepressor 2 (HDAC3/NCoR2) (Homo sapiens, UniProt O15379); assay: as §2, with “HDAC3/N-terminal GST-tagged NCOR2 (395 to 489 residues)” for “HDAC2”
Chain of Histone deacetylase 3/Nuclear receptor corepressor 2 (HDAC3/NCoR2) (O15379 whole entry, the tested form may be a part): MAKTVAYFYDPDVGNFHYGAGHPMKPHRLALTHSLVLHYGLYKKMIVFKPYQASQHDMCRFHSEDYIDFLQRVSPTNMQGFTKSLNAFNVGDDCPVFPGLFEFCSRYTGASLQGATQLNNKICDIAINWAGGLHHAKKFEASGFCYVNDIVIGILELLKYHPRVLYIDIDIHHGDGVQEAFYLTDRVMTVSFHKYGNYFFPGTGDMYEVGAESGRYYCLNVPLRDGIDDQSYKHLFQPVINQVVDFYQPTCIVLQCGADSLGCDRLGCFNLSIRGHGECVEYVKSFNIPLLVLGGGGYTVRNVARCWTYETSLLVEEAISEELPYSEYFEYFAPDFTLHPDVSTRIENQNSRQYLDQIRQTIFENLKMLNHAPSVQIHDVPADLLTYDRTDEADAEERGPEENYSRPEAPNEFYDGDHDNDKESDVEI
Chain of Histone deacetylase 3/Nuclear receptor corepressor 2 (HDAC3/NCoR2) (Q9Y618 whole entry, further chain, the tested form may be a part): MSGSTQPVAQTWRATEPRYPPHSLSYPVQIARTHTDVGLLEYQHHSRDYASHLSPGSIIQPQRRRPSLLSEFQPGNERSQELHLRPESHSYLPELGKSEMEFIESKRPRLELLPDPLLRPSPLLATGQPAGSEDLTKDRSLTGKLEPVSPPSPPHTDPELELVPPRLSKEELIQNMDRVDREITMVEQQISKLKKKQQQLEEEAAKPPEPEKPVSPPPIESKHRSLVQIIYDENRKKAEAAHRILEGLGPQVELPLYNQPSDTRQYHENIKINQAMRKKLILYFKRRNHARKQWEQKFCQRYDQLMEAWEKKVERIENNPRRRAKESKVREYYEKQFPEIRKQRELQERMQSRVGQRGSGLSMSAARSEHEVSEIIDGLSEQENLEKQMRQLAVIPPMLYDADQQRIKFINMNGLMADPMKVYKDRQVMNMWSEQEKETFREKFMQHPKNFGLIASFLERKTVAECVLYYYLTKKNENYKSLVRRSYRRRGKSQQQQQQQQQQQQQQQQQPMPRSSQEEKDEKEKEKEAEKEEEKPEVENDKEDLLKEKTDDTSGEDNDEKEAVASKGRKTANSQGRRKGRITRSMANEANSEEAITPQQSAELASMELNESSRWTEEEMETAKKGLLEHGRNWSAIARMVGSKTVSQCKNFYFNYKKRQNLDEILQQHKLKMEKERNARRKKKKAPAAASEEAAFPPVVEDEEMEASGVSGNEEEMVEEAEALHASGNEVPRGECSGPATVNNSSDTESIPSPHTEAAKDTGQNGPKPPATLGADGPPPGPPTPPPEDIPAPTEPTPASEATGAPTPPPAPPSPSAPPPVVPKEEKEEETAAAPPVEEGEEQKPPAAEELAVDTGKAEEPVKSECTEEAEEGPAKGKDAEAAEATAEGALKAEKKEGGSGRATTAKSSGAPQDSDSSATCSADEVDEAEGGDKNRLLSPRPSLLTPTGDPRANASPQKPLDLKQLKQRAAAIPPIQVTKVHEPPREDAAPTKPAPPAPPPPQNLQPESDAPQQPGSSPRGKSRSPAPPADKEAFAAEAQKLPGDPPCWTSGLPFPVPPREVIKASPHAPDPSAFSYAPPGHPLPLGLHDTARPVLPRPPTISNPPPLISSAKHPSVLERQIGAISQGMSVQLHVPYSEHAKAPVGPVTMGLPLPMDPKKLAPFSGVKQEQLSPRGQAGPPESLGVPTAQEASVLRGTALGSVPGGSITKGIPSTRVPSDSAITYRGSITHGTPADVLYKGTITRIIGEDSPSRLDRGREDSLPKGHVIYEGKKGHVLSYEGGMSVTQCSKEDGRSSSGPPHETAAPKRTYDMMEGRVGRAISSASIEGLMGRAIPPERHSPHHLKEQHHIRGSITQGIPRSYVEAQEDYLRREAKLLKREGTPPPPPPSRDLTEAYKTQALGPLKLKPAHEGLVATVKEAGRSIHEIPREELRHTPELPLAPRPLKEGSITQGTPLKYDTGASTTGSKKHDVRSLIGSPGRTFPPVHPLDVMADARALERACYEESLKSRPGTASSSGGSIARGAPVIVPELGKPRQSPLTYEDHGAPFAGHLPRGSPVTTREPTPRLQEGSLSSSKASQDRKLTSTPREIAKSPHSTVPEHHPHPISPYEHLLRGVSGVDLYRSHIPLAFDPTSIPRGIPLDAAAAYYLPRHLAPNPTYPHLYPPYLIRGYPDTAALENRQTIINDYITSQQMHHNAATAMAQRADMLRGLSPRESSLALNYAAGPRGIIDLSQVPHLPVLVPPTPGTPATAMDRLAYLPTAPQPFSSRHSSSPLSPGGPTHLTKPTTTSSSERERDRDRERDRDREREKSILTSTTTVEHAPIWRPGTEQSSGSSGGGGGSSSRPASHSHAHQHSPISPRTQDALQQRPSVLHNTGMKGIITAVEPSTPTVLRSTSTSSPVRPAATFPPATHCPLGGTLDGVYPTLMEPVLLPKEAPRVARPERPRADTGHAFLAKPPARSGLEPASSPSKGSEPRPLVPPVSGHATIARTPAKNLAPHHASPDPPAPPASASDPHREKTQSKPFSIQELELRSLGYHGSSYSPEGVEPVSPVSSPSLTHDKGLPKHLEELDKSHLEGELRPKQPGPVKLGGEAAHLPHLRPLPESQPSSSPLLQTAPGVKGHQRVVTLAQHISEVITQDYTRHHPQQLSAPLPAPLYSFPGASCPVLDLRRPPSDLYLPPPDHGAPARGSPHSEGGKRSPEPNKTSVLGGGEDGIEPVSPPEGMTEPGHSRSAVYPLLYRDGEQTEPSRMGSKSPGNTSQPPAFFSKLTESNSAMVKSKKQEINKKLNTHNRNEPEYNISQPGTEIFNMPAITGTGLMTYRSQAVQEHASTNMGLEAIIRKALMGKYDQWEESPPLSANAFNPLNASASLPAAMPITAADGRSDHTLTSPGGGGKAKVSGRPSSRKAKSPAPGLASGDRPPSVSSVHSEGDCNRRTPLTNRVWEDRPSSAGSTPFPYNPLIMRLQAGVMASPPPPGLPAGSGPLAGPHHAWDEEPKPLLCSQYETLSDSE

[8] = target: T2, Protein deacetylase HDAC6 (Homo sapiens, UniProt Q9UBN7); assay: Inhibition of full length recombinant human N-terminal GST-tagged HDAC6 expressed in baculovirus infected sf9 cells using Boc-Lys-(Ac)-AMC as substrate preincubated for 15 mins followed by substrate addition measured after 60 mins by fluorescence assay
T2 sequence (Q9UBN7 whole entry): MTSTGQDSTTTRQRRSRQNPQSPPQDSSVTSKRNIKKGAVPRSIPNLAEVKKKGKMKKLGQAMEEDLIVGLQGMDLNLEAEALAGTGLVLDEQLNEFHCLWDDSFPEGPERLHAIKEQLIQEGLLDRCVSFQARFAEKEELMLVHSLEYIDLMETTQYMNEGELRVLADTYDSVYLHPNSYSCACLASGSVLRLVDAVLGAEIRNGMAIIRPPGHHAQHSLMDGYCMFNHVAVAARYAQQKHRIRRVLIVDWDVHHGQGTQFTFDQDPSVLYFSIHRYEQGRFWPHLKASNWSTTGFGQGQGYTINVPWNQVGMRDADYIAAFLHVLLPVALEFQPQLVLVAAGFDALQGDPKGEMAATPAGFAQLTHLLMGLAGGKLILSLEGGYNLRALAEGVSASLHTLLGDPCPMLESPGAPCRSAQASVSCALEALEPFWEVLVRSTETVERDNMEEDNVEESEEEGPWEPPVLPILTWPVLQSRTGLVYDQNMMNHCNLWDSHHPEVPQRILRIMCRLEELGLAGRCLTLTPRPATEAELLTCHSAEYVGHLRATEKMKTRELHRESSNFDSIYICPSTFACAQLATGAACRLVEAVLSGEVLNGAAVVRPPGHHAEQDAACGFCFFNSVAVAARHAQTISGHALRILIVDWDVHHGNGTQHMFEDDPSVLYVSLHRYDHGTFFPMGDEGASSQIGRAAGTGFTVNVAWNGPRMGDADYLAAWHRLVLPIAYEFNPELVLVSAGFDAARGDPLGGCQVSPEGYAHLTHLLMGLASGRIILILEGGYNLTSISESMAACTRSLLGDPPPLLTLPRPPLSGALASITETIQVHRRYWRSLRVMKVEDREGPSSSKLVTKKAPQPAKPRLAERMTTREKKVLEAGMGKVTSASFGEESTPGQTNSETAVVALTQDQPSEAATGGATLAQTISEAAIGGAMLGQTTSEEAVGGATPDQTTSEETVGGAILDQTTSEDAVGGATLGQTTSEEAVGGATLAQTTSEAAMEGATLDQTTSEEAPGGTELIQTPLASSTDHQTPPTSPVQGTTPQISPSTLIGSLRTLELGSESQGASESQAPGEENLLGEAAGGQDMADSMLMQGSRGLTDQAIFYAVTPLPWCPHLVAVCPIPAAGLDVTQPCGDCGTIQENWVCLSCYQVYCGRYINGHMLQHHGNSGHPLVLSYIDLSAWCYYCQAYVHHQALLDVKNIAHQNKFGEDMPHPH

[9] = target: Histone deacetylase 1 (Homo sapiens, UniProt Q13547); assay: Inhibition of full length recombinant human C-terminal FLAG/His-tagged HDAC1 expressed in baculovirus infected sf9 cells using Boc-Lys-(Ac)-AMC as substrate preincubated for 15 mins followed by substrate addition measured after 60 mins by fluorescence assay
Chain of Histone deacetylase 1 (Q13547 whole entry): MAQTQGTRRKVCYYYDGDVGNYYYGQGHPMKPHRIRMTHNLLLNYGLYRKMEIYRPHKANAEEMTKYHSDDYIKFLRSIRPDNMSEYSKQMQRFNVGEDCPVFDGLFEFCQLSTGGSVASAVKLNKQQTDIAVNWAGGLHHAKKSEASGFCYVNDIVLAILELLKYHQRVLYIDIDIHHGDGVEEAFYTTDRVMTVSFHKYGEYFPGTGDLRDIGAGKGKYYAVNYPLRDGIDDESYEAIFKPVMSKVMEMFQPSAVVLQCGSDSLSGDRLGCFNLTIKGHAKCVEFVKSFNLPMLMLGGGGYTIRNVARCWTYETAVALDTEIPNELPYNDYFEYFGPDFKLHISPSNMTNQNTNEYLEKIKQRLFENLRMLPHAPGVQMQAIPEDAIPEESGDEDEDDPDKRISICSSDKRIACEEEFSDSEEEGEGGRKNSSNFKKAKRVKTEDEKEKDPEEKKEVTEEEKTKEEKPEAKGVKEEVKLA

Q: Which results are given for `Cc1cc(-c2ccc(F)cc2)n(Cc2ccc(C(=O)NO)cc2)n1`?
A: GI50 [1]: 3630 nM; RatioGI50 [2]: 6; GI50 [3]: 33000 nM; IC50 [4]: 1439 nM; IC50 [5]: > 5000 nM; IC50 [6]: 1970 nM; IC50 [7]: 1200 nM; IC50 [8]: 20 nM; IC50 [9]: 2020 nM
